Measurements reported in article PMC11812941 (CPT: Pharmacometrics & Systems Pharmacology, 2024).
Where two headings read alike, the source gives them in different places.

Tests used:
[1] = tested on: patients with GA secondary to AMD (GA lesion area, study eye); assay: Dose-response model of GA lesion area, pooled FILLY, OAKS and DERBY data; assay type: in vivo, human; settings: point estimate
Summary of the method: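 Study eyes were randomized 2:2:1:1 to a 100 μL intravitreal injection of test compound 15 mg monthly or EOM, or sham monthly or EOM, for ≤24 months. GA lesion area was measured by fundus autofluorescence. A linear-with-time disease progression model with covariates was built from sham and untreated fellow eyes. Step-function drug effects per regimen were fitted in NONMEM.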

[2] = Prevalence of serum antidrug antibodies in FILLY, OAKS and DERBY; assay type: in vivo, human; settings: detectable at baseline or at any time during the study
[3] = cited from earlier work
[4] = cited from earlier work; remark: listed apart in the source
[5] = tested on: patients with GA secondary to AMD (GA lesion area); settings: phase II FILLY, cited from earlier work
[6] = tested on: patients with GA secondary to AMD (GA lesion area); settings: phase III OAKS and DERBY combined, cited from earlier work

- prevalence of serum antidrug antibodies against the PEG moiety [2]: 67%
- prevalence of serum antidrug antibodies against the peptide moiety [2]: 5%
Substance: pegcetacoplan
- model-predicted rate of disease progression (GA lesion growth rate) relative to sham ([1]; pegcetacoplan 15 mg intravitreal EOM, 95% CI 0.78, 0.87): 0.83 fold
- model-predicted rate of disease progression (GA lesion growth rate) relative to sham ([1]; pegcetacoplan 15 mg intravitreal monthly, 95% CI 0.75, 0.84): 0.80 fold
- model-predicted steady-state serum maximal concentration, geometric mean ([3]; patients with GA, 15 mg intravitreal EOM, CV 58.1%): 1.5 µg/mL
- accumulation from first dose to steady-state, ratio of geometric mean exposure ([3]; serum or vitreous humor): 1.10–1.50
- average exposure relative to reference body weight 70 kg ([4]; 5th percentile of body weight (53 kg), higher, 90% CI 1.16-1.23): 1.20 fold
- average exposure relative to reference body weight 70 kg ([4]; 95th percentile of body weight (94 kg), lower, 90% CI 0.800-0.853): 0.827 fold
- effective elimination half-life, median (interquartile range) ([4]; patients with paroxysmal nocturnal hemoglobinuria): 8.6 (6.9–11.0) days
- clearance, predicted geometric mean ([4]; population PK model, 11 clinical studies, CV 30%): 0.36 L/day
- reduction in GA lesion area growth compared with sham treatment ([5]; EOM): 20%
- reduction in GA lesion area growth compared with sham treatment ([5]; monthly): 29%
- reduction in GA lesion area growth compared with sham treatment ([6]; EOM): 24%
- reduction in GA lesion area growth compared with sham treatment ([6]; monthly): 30%
